Results on 35 compounds are retold here after ChEMBL document CHEMBL2390834, “Structure-activity relationships for ferriprotoporphyrin IX association and β-hematin inhibition by 4-aminoquinolines using experimental and ab initio methods” (Bioorg Med Chem, 2013).

A short description of experiment [1]: Inhibition of beta-hematin formation after 60 mins by colorimetric assay relative to Fe(3)PP9. The class given is functional. The gist of the method:
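4.5 M acetate drives β-hematin formation. Leftover Fe(III)PPIX is then reacted with 5% aqueous pyridine to give a low-spin bis-pyridyl complex, read colorimetrically. Prior method used unmodified; result reported as BHIA₅₀ (50% inhibitory activity).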

Another experiment relates to Ferriprotoporphyrin IX. The experiment is described as follows: Binding affinity to ferriprotoporphyrin 9 at pH 7.5 by UV-vis spectrophotometric analysis in presence of 40% DMSO. Put shortly: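 Association constant (log K) with Fe(III)PPIX measured by spectrophotometric titration in 40% aqueous (v/v) DMSO, pH 7.5, using a previously described method without modification.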

For a further experiment, the system named is Plasmodium falciparum. The experiment in a line: Antimalarial activity against chloroquine-sensitive Plasmodium falciparum NF54 by [3H]hypoxanthine incorporation assay. The class given is functional, organism-based. Put shortly:
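Chloroquine-sensitive NF54 P. falciparum parasites grown in vitro; growth measured by [³H]-hypoxanthine incorporation, essentially as in earlier work; IC50 in nM.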

Compound `Nc1ccnc2cc(C(F)(F)F)ccc12` registered an IA50 in experiment [1] of 5.6 equiv. In addition, the log K in the experiment on Ferriprotoporphyrin IX came to 4.41.

In turn, `CNc1ccnc2cc(OC)ccc12` registered an IA50 in experiment [1] of 10.4 equiv. Further, in the experiment with Ferriprotoporphyrin IX, the log K came to 3.71.

`CCN(CC)CCNc1ccnc2cc(OC)ccc12` registered an IA50 in experiment [1] above 20 equiv. For the same compound, the log K with Ferriprotoporphyrin IX is 4.83.

With `CCN(CC)CCNc1ccnc2cc([N+](=O)[O-])ccc12`, the IA50 in experiment [1] was 3.1 equiv. Besides, the log K in the experiment with Ferriprotoporphyrin IX was found to be 4.65.

`CNc1ccnc2cc(C#N)ccc12` showed an IA50 in experiment [1] of 4.5 equiv. Moreover, the log K in the experiment on Ferriprotoporphyrin IX is 4.42.

The compound `CNc1ccnc2cc(C(N)=O)ccc12` came in with an IA50 in experiment [1] of 10.1 equiv. Further, the log K with Ferriprotoporphyrin IX came out at 3.43.

`CCN(CC)CCNc1ccnc2cc(I)ccc12` came in with an IA50 in experiment [1] of 2.8 equiv. The log K in the experiment on Ferriprotoporphyrin IX was found to be 5.02.

In general, IC50 refers to the point on the concentration scale where inhibition reaches its midpoint. A higher IC50 goes with weaker potency in that assay. As to `NCCNc1ccnc2cc(C(F)(F)F)ccc12`, in the experiment on Plasmodium falciparum, inhibition was half-maximal at 8.6 nM (IC50). The IA50 in experiment [1] came out at 5.4 equiv. Moreover, the log K in the experiment with Ferriprotoporphyrin IX is 4.7.

As for `Nc1ccnc2cc(Cl)ccc12`, the IA50 in experiment [1] was determined as 5.8 equiv. The log K in the experiment on Ferriprotoporphyrin IX was 5.01.

The compound `Nc1ccnc2cc([N+](=O)[O-])ccc12` displayed an IA50 in experiment [1] of 5.7 equiv. Moreover, in the experiment with Ferriprotoporphyrin IX, the log K was determined as 4.57.

As for `CNc1ccnc2cc(C)ccc12`, the IA50 in experiment [1] was determined as 11.1 equiv. The log K in the experiment on Ferriprotoporphyrin IX was determined as 4.01.

`Nc1ccnc2ccccc12` returned an IA50 in experiment [1] of 10 equiv. Besides, in the experiment with Ferriprotoporphyrin IX, the log K came out at 3.83.

In experiment [1], `COc1ccc2c(N)ccnc2c1` yielded an IA50 of 15.6 equiv. In addition, the log K with Ferriprotoporphyrin IX turned out to be 4.24.

With `COc1ccc2c(NCCN)ccnc2c1`, the IA50 in experiment [1] is 10.6 equiv. In addition, the log K in the experiment with Ferriprotoporphyrin IX was determined as 4.47.

Regarding `NCCNc1ccnc2ccccc12`, in the experiment with Plasmodium falciparum, the IC50 worked out at 66 nM. This compound also yielded an IA50 in experiment [1] of 10.6 equiv. Also, the log K in the experiment on Ferriprotoporphyrin IX was found to be 4.38.

In the experiment with Plasmodium falciparum, `N#Cc1ccc2c(NCCN)ccnc2c1` displayed an IC50 of 20 nM. Also, the IA50 in experiment [1] is 6.3 equiv. The log K with Ferriprotoporphyrin IX turned out to be 4.47.

`Nc1ccc2c(N)ccnc2c1`: the IA50 in experiment [1] was above 20 equiv. The log K in the experiment with Ferriprotoporphyrin IX was determined as 3.44.

For `CNc1ccnc2ccccc12`, the IA50 in experiment [1] turned out to be 14.9 equiv. Besides, the log K in the experiment on Ferriprotoporphyrin IX was 3.92.

`CNc1ccnc2cc(N)ccc12` gave an IA50 in experiment [1] above 20 equiv. Further, in the experiment with Ferriprotoporphyrin IX, the log K was determined as 4.04.

As to `CCN(CC)CCNc1ccnc2cc(Cl)ccc12`, the IA50 in experiment [1] is 2.2 equiv. The log K in the experiment with Ferriprotoporphyrin IX was found to be 5.81.

In the experiment with Plasmodium falciparum, `NCCNc1ccnc2cc(Cl)ccc12` returned an IC50 of 4.6 nM. In experiment [1], this compound gave an IA50 of 5.4 equiv. Besides, the log K with Ferriprotoporphyrin IX is 5.1.

In experiment [1], `Cc1ccc2c(N)ccnc2c1` showed an IA50 of 10.8 equiv. Further, the log K with Ferriprotoporphyrin IX was determined as 4.17.

For `CNc1ccnc2cc(C(F)(F)F)ccc12`, the IA50 in experiment [1] was 5 equiv. The log K with Ferriprotoporphyrin IX came out at 4.18.

As for `CCN(CC)CCNc1ccnc2cc(C(F)(F)F)ccc12`, in experiment [1], the IA50 was 8 equiv. For the same compound, in the experiment on Ferriprotoporphyrin IX, the log K was determined as 4.67.

Take `CCN(CC)CCNc1ccnc2cc(C)ccc12`: in experiment [1], the IA50 is 17 equiv. Besides, in the experiment with Ferriprotoporphyrin IX, the log K came out at 4.86.

In turn, `CCN(CC)CCNc1ccnc2cc(N)ccc12` returned an IA50 in experiment [1] above 20 equiv. In addition, in the experiment with Ferriprotoporphyrin IX, the log K is 4.35.

The compound `CCN(CC)CCNc1ccnc2cc(Br)ccc12` registered an IA50 in experiment [1] of 4.4 equiv. In addition, the log K in the experiment with Ferriprotoporphyrin IX was determined as 4.99.

In the case of `NCCNc1ccnc2cc([N+](=O)[O-])ccc12`, it took 747 nM to reach half-maximal inhibition with Plasmodium falciparum (IC50). The same compound showed an IA50 in experiment [1] of 5.3 equiv. In addition, the log K in the experiment with Ferriprotoporphyrin IX amounted to 4.48.

In turn, `CCN(CC)CCNc1ccnc2cc(F)ccc12` registered an IA50 in experiment [1] of 9.7 equiv. In addition, the log K with Ferriprotoporphyrin IX is 4.6.

Compound `Cc1ccc2c(NCCN)ccnc2c1` had an IC50 with Plasmodium falciparum of 37 nM. In addition, the IA50 in experiment [1] amounted to 10.3 equiv. Further, in the experiment with Ferriprotoporphyrin IX, the log K stood at 4.35.

In experiment [1], `CNc1ccnc2cc([N+](=O)[O-])ccc12` gave an IA50 of 5.5 equiv. In the experiment with Ferriprotoporphyrin IX, the log K was 4.32.

In experiment [1], `CCN(CC)CCNc1ccnc2ccccc12` returned an IA50 above 20 equiv. The log K in the experiment with Ferriprotoporphyrin IX was 4.75.

As for `CNc1ccnc2cc(Cl)ccc12`, the IA50 in experiment [1] stood at 5.7 equiv. Besides, the log K in the experiment on Ferriprotoporphyrin IX was found to be 4.62.

`N#Cc1ccc2c(N)ccnc2c1` gave an IA50 in experiment [1] of 6.1 equiv. Further, the log K in the experiment on Ferriprotoporphyrin IX is 4.32.

Regarding `NC(=O)c1ccc2c(N)ccnc2c1`, in experiment [1], the IA50 was 10.3 equiv. The log K in the experiment on Ferriprotoporphyrin IX was determined as 3.76.
